Experimental data from ChEMBL document CHEMBL3826951, “Discovery of Benzocycloalkane Derivatives Efficiently Blocking Bacterial Virulence for the Treatment of Methicillin-Resistant S. aureus (MRSA) Infections by Targeting Diapophytoene Desaturase (CrtN)” (J Med Chem, 2016).
Calls of active or inactive are those of the source. The calls are words filed in the database; no cut-off is given here.

Tests used:
[1] = test system: Staphylococcus aureus; assay: (§1) Attenuation of methicillin-resistant Staphylococcus aureus Mu 50 virulence in BALB/c mouse systemic infection model assessed as decrease in bacterial survival in liver at 200 mg/kg, ip administered every 12 hrs for 108 hrs followed by bacterial challenge after first 12 hrs of compound dosing measured 5 days post infection; type: functional, Mu50
Outline: (§2)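 Female BALB/c mice, 6-8 weeks old. Dosed ip every 12 h for 108 h. Challenged with 100 µL at 12 h: 1.6 × 10^8 CFU Mu50 or 4 × 10^7 CFU USA400 MW2. Sacrificed 5 days post-infection. Livers and kidneys homogenised in PBS/0.1% Triton X-100, serially plated on TSA, CFU counted; two-tailed Mann-Whitney.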

[2] = test system: Staphylococcus aureus; assay: as §1, with “USA400 MW2” for “Mu 50”, “burden” for “survival”; type: functional; outline: as §2
[3] = test system: Staphylococcus aureus; assay: as §1, with “USA400 MW2” for “Mu 50”, “burden” for “survival”, “50” for “200”; type: functional; outline: as §2
[4] = test system: Staphylococcus aureus; assay: as §1, with “50” for “200”; type: functional; settings: Mu50; outline: as §2
[5] = test system: Staphylococcus aureus; assay: as §1, with “kidney” for “liver”; type: functional, Mu50; outline: as §2
[6] = test system: Staphylococcus aureus; assay: as §1, with “kidney” for “liver”, “50” for “200”; type: functional; settings: Mu50; outline: as §2
[7] = target: T1, 4,4'-diapophytoene synthase (Staphylococcus aureus, UniProt A9JQL9); assay: Inhibition of Staphylococcus aureus ATCC 27659 full length His-tagged dehydrosqualene synthase expressed in Escherichia coli BL21 (DE3) cells assessed as reduction in staphyloxanthin pigment formation after 72 hrs by spectrophotometric analysis
T1 sequence (A9JQL9 whole entry): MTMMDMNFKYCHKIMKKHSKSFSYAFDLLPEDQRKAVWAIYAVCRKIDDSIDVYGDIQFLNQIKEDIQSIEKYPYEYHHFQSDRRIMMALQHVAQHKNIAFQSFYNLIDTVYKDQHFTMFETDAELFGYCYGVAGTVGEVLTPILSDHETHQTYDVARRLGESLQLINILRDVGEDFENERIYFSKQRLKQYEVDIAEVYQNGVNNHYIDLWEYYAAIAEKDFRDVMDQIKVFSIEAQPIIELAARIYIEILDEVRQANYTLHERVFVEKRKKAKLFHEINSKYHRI

O=P([O-])([O-])C(CCCc1cccc(Oc2ccccc2)c1)S(=O)(=O)[O-].[K+].[K+].[K+] (configuration not stated)
Activity [1]: 2.84 log10CFU
Activity [2]: 1.59 log10CFU
Activity [3]: inactive
Activity [4]: Active
Activity [5]: 0.3 log10CFU
Activity [6]: inactive
IC50 [7]: 83.4 nM
